Series [1] is described as follows: Clearance in rat liver microsomes assessed as drug turnover level at 1 uM incubated for 30 mins in presence of NADPH. It is filed as ADME, Microsome. Particulars: read-out: CLH. An outline of the steps:
(§1)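 Parent compound at 1 µM incubated with liver microsomes (0.25 mg/mL) in 66.7 mM potassium phosphate with 1 mM NADPH, 37 °C, 30 min; % turnover measured by LC/MS.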
A general note: Microsomes from liver hold many membrane-bound enzymes, among them those of drug oxidation.

A short description of series [2]: Clearance in human liver microsomes assessed as drug turnover level at 1 uM incubated for 30 mins in presence of NADPH. The settings on record: read-out: CLH. It counts as ADME, Microsome. An outline of the steps: as §1
Series [3] in a line: Clearance in Sprague-Dawley rat at 0.5 mg/kg, iv by LC-MS method. Particulars: in vivo. It counts as ADME, organism-based. Put shortly: (§2)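 Male Sprague-Dawley rats, two animals per study, dosed IV at 0.5 mg/kg as a solution in 100% DMSO. Unbound clearance calculated as total clearance divided by rat plasma fraction unbound (CLu = CL/fu).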
The nature of series [4]: Unbound clearance in Sprague-Dawley rat at 0.5 mg/kg, iv by LC-MS method. The settings on record: in vivo. It is filed as ADME, organism-based. Put shortly: as §2
Series [5] in a line: Aqueous equilibrium solubility at room temperature after 72 hrs at pH 7.4 by HPLC. It is filed as physicochemical. The settings on record: buffer.
The nature of series [6]: Apparent permeability in LLC-PK1 cells by LC-MS method. It counts as ADME, cell-based, Sus scrofa. The settings on record: pig. Put shortly: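 Passive permeability across LLCPK1 monolayers; apparent permeability (Papp) obtained by mass balance with LC/MS quantitation.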
Series [7] can be described thus: Oral bioavailability in Sprague-Dawley rat at 2 mg/kg by LC-MS method. It counts as ADME, organism-based. The settings on record: in vivo.

The structures appear in SMILES notation. ≈ marks a conversion by molar mass, not a printed value. Bounds are passed on as bounds.

The clearance is a measure of how efficiently the substance is removed, as volume per time. In general, thermodynamic solubility refers to the concentration in solution at equilibrium with solid. A word on the Papp: it is the rate of passage across a membrane or cell layer, normalised by area and donor concentration. The term bioavailability denotes the share of a dose that reaches the circulation, judged against a reference dose that is usually intravenous. A low value points to little systemic uptake.

With `CC(C)NC(=O)c1c(-c2ccccc2)c([C@H](C)Nc2ncnc(N)c2C#N)nc2ccc(F)cc12`, the microsomal CLint at 1 µM in series [1] is less than 14 µL/min/mg; in series [2] it was 51 µL/min/mg.

Regarding `CC(Nc1ncnc(N)c1C#N)c1nc2ccc(F)cc2c(C(=O)N2CCNCC2)c1-c1ccccn1` (racemic), the figures for the microsomal CLint at 1 µM in series [1] and in series [2] were 17 µL/min/mg and 24 µL/min/mg, respectively.

Take `C[C@H](Nc1ncnc(N)c1C#N)c1nc2ccc(F)cc2c(-c2ccccn2)c1-c1ccccn1`: the microsomal CLint at 1 µM stood at 16 µL/min/mg in series [1] and 47 µL/min/mg in series [2].

For the compound `C[C@H](Nc1ncnc(N)c1C#N)c1nc2ccc(F)cc2c(C(=O)N2CCS(=O)(=O)CC2)c1-c1ccccc1`, the microsomal CLint at 1 µM in series [1] came to 78 µL/min/mg; in series [2], 62 µL/min/mg.

Regarding `CNCCNC(=O)c1c(-c2ccccc2)c([C@H](C)Nc2ncnc(N)c2C#N)nc2ccc(F)cc12`, the microsomal CLint at 1 µM in series [1] and in series [2] was less than 14 µL/min/mg throughout.

With `CC(Nc1ncnc(N)c1C#N)c1nc2ccc(F)cc2c(C(=O)N2CC(O)C2)c1-c1ccccn1` (racemic), the microsomal CLint at 1 µM in series [1] and in series [2] was less than 14 µL/min/mg each time.

Turning to `CNC(=O)c1c(-c2ccccn2)c([C@H](C)Nc2ncnc(N)c2C#N)nc2ccc(F)cc12`, the microsomal CLint at 1 µM in series [1] and in series [2] was less than 14 µL/min/mg throughout. In series [3], the clearance is 8.33 mL/min/kg. The same compound returned a CL free in series [4] of 38.3 mL/min/kg. The compound further returned a solubility (thermodynamic) at 72 h in series [5] of 200 µg/mL (≈ 452 µM). In addition, the Papp in series [6] was 14.6 ×10⁻⁶ cm/s. In series [7], this compound registered a bioavailability of 70%.

On to `CNCCNC(=O)c1c(-c2ccccn2)c([C@H](C)Nc2ncnc(N)c2C#N)nc2ccc(F)cc12`, for which the microsomal CLint at 1 µM is less than 14 µL/min/mg in series [1] and 33 µL/min/mg in series [2]. In series [3], this compound showed a clearance of 16.7 mL/min/kg. The compound also displayed a CL free in series [4] of 468 mL/min/kg.

Consider `C[C@H](Nc1ncnc(N)c1C#N)c1nc2ccc(F)cc2c(C(=O)N(C)C)c1-c1ccccc1`, for which the microsomal CLint at 1 µM in series [1] came out at 426 µL/min/mg; in series [2], 198 µL/min/mg.

`C[C@H](Nc1ncnc(N)c1C#N)c1nc2ccc(F)cc2c(C(N)=O)c1-c1ccccc1`: the microsomal CLint at 1 µM in series [1] and in series [2] was less than 14 µL/min/mg each time. The clearance in series [3] was 10 mL/min/kg.

For `C[C@H](Nc1ncnc2[nH]cnc12)c1cc2ccc(F)cc2nc1-c1ccccn1` [AMG-319], the microsomal CLint at 1 µM in series [1] and in series [2] was less than 14 µL/min/mg each time. The same compound gave a clearance in series [3] of 5 mL/min/kg. Besides, the CL free in series [4] stood at 45 mL/min/kg. In series [5], this compound yielded a solubility (thermodynamic) at 72 h of more than 200 µg/mL. In addition, the Papp in series [6] worked out at 30 ×10⁻⁶ cm/s. The same compound came in with a bioavailability in series [7] of 54%.

`CCNC(=O)c1c(-c2ccccc2)c([C@H](C)Nc2ncnc(N)c2C#N)nc2ccc(F)cc12`: the microsomal CLint at 1 µM in series [1] was less than 14 µL/min/mg; in series [2], 22 µL/min/mg.

As for `C[C@H](Nc1ncnc(N)c1C#N)c1nc2ccc(F)cc2c(C(=O)N2CCNCC2)c1-c1ccccc1`, the microsomal CLint at 1 µM in series [1] was 50 µL/min/mg; in series [2], 82 µL/min/mg. In series [3], this compound showed a clearance of 15 mL/min/kg. The CL free in series [4] is 1000 mL/min/kg.

Turning to `CCNC(=O)c1c(-c2ccccn2)c([C@H](C)Nc2ncnc(N)c2C#N)nc2ccc(F)cc12`, the microsomal CLint at 1 µM in series [1] and in series [2] was less than 14 µL/min/mg each time. In series [3], this compound gave a clearance of 3.33 mL/min/kg. In addition, in series [4], the CL free was 102 mL/min/kg.

As to `C[C@H](Nc1ncnc(N)c1C#N)c1nc2ccc(F)cc2c(C(=O)N2CC(O)C2)c1-c1ccccc1`, the results for the microsomal CLint at 1 µM in series [1] and in series [2] were 49 µL/min/mg and 40 µL/min/mg, respectively.

Regarding `CNC(=O)c1c(-c2ccccn2)c([C@H](C)Nc2ncnc(N)c2C#N)nc2cccc(F)c12`, the microsomal CLint at 1 µM in series [1] and in series [2] was less than 14 µL/min/mg in each case. In series [3], this compound showed a clearance of 11.7 mL/min/kg. This compound had a CL free in series [4] of 67 mL/min/kg. Moreover, the thermodynamic solubility at 72 h in series [5] stood at 200 µg/mL (≈ 452 µM). Besides, the Papp in series [6] turned out to be 8 ×10⁻⁶ cm/s. The same compound had a bioavailability in series [7] of 29%.

Turning to `CNC(=O)c1c(-c2ccccc2)c([C@H](C)Nc2ncnc(N)c2C#N)nc2ccc(F)cc12`, the microsomal CLint at 1 µM in series [1] is 15 µL/min/mg; in series [2] it was less than 14 µL/min/mg. In series [3], this compound gave a clearance of 8.33 mL/min/kg. This compound also returned a CL free in series [4] of 75 mL/min/kg.

(Values after ChEMBL document CHEMBL4428047 (J Med Chem, 2016).)
